{
  "source": "ChEMBL document CHEMBL1143339",
  "about": "“Design and synthesis of amidoxime derivatives for orally potent C-alkylamidine-based antimalarial agents” (Bioorg Med Chem Lett, 2009)",
  "data": [
    {"test_system": "Plasmodium vinckei petteri", "assay": "Antimalarial activity against Plasmodium vinckei petteri 279BY infected Swiss mice (Mus musculus) at daily intraperitoneal dose for 4 days", "assay_type": "functional", "settings": "ip, 96 h", "method_in_brief": "(§1)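 Female Swiss mice infected iv with 10⁷ P. vinckei petteri 279BY parasites (about 0.5% parasitemia on day 1). Dosed ip or orally once daily on days 1–4 post-infection. Parasitemia read on day 5 and expressed as % of untreated control. Three mice per dose; mean ± SEM.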", "units": {"ED50": "mg/kg"}, "values": [
      {"smiles": "CC(=O)O/N=C(/N)CCCCCCCCCCCCC(=N)NOC(C)=O", "ED50": "> 10"},
      {"smiles": "N=C(CCCCCCCCCCCC/C(N)=N\\OC(=O)c1ccccc1)NOC(=O)c1ccccc1", "ED50": "> 10"},
      {"smiles": "NC(=O)c1nc(CCCCCCCCCCCCc2noc(C(N)=O)n2)no1", "ED50": "> 20"},
      {"smiles": "N#Cc1nc(CCCCCCCCCCCCc2noc(C#N)n2)no1", "ED50": "> 20"},
      {"smiles": "CS(=O)(=O)O/N=C(/N)CCCCCCCCCCCCC(=N)NOS(C)(=O)=O", "ED50": 7},
      {"smiles": "O=c1[nH]c(CCCCCCCCCCCCc2nsc(=O)[nH]2)ns1", "ED50": 20},
      {"smiles": "O=c1[nH]c(CCCCCCCCCCCCc2noc(=O)[nH]2)no1", "ED50": "> 20"},
      {"smiles": "CO/N=C(/N)CCCCCCCCCCCCC(=N)NOC", "ED50": "> 20"},
      {"smiles": "CCNC(=O)O/N=C(/N)CCCCCCCCCCCCC(=N)NOC(=O)NCC", "ED50": "> 20"},
      {"smiles": "N=C(CCCCCCCCCCCC/C(N)=N\\OC(=O)Nc1ccccc1)NOC(=O)Nc1ccccc1", "ED50": "> 20"},
      {"smiles": "N=C(N)CCCCCCCCCCCCC(=N)N", "note": "[TETRADECANEBIS(IMIDAMIDE)]", "ED50": "> 10"}
    ]},
    {"test_system": "Plasmodium vinckei petteri", "assay": "Antimalarial activity against Plasmodium vinckei petteri 279BY infected Swiss mice (Mus musculus) at 180 mg/kg/day peroral dose over 4 days", "assay_type": "functional", "settings": "route oral", "method_in_brief": "as §1", "units": {"Activity": "%"}, "values": [
      {"smiles": "CO/N=C(/N)CCCCCCCCCCCCC(=N)NOC", "Activity": 50}
    ]},
    {"test_system": "Plasmodium vinckei petteri", "assay": "Antimalarial activity against Plasmodium vinckei petteri 279BY infected Swiss mice (Mus musculus) at daily peroral dose for 4 days", "assay_type": "functional", "settings": "po, 96 h", "method_in_brief": "as §1", "units": {"ED50": "mg/kg"}, "values": [
      {"smiles": "N/C(CCCCCCCCCCCC/C(N)=N/O)=N\\O", "ED50": 120},
      {"smiles": "CC(=O)O/N=C(/N)CCCCCCCCCCCCC(=N)NOC(C)=O", "ED50": "> 90"},
      {"smiles": "N=C(CCCCCCCCCCCC/C(N)=N\\OC(=O)c1ccccc1)NOC(=O)c1ccccc1", "ED50": "> 90"},
      {"smiles": "CS(=O)(=O)O/N=C(/N)CCCCCCCCCCCCC(=N)NOS(C)(=O)=O", "ED50": 40},
      {"smiles": "O=c1[nH]c(CCCCCCCCCCCCc2nsc(=O)[nH]2)ns1", "ED50": "> 120"},
      {"smiles": "O=c1[nH]c(CCCCCCCCCCCCc2noc(=O)[nH]2)no1", "ED50": 100},
      {"smiles": "CO/N=C(/N)CCCCCCCCCCCCC(=N)NOC", "ED50": 180},
      {"smiles": "CCNC(=O)O/N=C(/N)CCCCCCCCCCCCC(=N)NOC(=O)NCC", "ED50": 90},
      {"smiles": "N=C(CCCCCCCCCCCC/C(N)=N\\OC(=O)Nc1ccccc1)NOC(=O)Nc1ccccc1", "ED50": "> 180"},
      {"smiles": "N=C(N)CCCCCCCCCCCCC(=N)N", "note": "[TETRADECANEBIS(IMIDAMIDE)]", "ED50": "> 100"}
    ]},
    {"test_system": "Plasmodium falciparum", "assay": "Antimalarial activity after 48 hrs against chloroquine-sensitive Plasmodium falciparum Nigerian by [3H]hypoxanthine uptake", "assay_type": "functional, organism-based", "settings": "not given", "method_in_brief": "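IC50 against P. falciparum given as the mean of at least two independent experiments, each run in duplicate.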", "units": {"IC50": "nM"}, "values": [
      {"smiles": "N/C(CCCCCCCCCCCC/C(N)=N/O)=N\\O", "IC50": 3500},
      {"smiles": "CC(=O)O/N=C(/N)CCCCCCCCCCCCC(=N)NOC(C)=O", "IC50": 1400},
      {"smiles": "N=C(CCCCCCCCCCCC/C(N)=N\\OC(=O)c1ccccc1)NOC(=O)c1ccccc1", "IC50": 1100},
      {"smiles": "NC(=O)c1nc(CCCCCCCCCCCCc2noc(C(N)=O)n2)no1", "IC50": 7000},
      {"smiles": "N#Cc1nc(CCCCCCCCCCCCc2noc(C#N)n2)no1", "IC50": 100000},
      {"smiles": "CS(=O)(=O)O/N=C(/N)CCCCCCCCCCCCC(=N)NOS(C)(=O)=O", "IC50": 2.5},
      {"smiles": "O=c1[nH]c(CCCCCCCCCCCCc2nsc(=O)[nH]2)ns1", "IC50": 17.5},
      {"smiles": "O=c1[nH]c(CCCCCCCCCCCCc2noc(=O)[nH]2)no1", "IC50": 9200},
      {"smiles": "CO/N=C(/N)CCCCCCCCCCCCC(=N)NOC", "IC50": 6800},
      {"smiles": "CCNC(=O)O/N=C(/N)CCCCCCCCCCCCC(=N)NOC(=O)NCC", "IC50": 180},
      {"smiles": "Cc1c(CCO)sc[n+]1CCCCCCCCCCCC[n+]1csc(CCO)c1C", "note": "[ALBITIAZOLIUM BROMIDE]", "IC50": 2.2}
    ]},
    {"test_system": "Plasmodium vinckei petteri", "assay": "Antimalarial activity against Plasmodium vinckei petteri 279BY infected Swiss mice (Mus musculus) at 20 mg/kg/day intraperitoneal dose over 4 days", "assay_type": "functional", "settings": "not given", "method_in_brief": "as §1", "units": {"Activity": "%"}, "values": [
      {"smiles": "O=c1[nH]c(CCCCCCCCCCCCc2nsc(=O)[nH]2)ns1", "Activity": 50}
    ]},
    {"test_system": "Plasmodium vinckei petteri", "assay": "Antimalarial activity against Plasmodium vinckei petteri 279BY infected Swiss mice (Mus musculus) at 120 mg/kg/day peroral dose over 4 days", "assay_type": "functional", "settings": "route oral", "method_in_brief": "as §1", "units": {"Activity": "%"}, "values": [
      {"smiles": "O=c1[nH]c(CCCCCCCCCCCCc2nsc(=O)[nH]2)ns1", "Activity": 25},
      {"smiles": "CCNC(=O)O/N=C(/N)CCCCCCCCCCCCC(=N)NOC(=O)NCC", "Activity": 80}
    ]}
  ]
}
